Source: PubChem (several laboratories)
Arbovirus inh – antivirals against arbovirus infection. arbovirus infection cell-based antiviral screen. inhibition, % at 10 µM. hit rate 0.37% among 200,000. AID 1251; in the data active = inhibition above about 30%
CHOP inh – inhibitors of CHOP induction in ER stress response. CHO-K1 CHOP-promoter luciferase, tunicamycin-induced, 15-18 h. inhibition, % at 10 µM. hit rate 3.8% among 220,000;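 active = compounds that reduced the stress-induced luciferase reporter signal by more than about 70% of percent inhibition, limit read from the data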
Rad51 HR inh – Rad51 (human) homologous recombination inhibition; Q06609; hRad51 DNA strand exchange, fluorescence dequenching; inhibition, % at 10 µM; hit rate 0.085% among 200,000;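 active = inhibition above 40% at the single screening dose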
Target sequence (Q06609 whole entry, looked up): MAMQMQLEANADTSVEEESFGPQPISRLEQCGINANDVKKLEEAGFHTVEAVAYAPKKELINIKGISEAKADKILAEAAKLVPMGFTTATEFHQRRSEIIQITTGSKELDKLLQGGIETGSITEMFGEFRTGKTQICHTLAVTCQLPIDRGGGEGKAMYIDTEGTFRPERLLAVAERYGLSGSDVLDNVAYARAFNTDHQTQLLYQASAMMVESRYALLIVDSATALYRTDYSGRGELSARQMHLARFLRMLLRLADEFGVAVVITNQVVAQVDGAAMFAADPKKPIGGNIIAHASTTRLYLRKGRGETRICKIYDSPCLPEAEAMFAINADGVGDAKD
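System: human Rad51 nucleoprotein filaments preassembled on unlabelled ssDNA. Reagent: labelled 47-mer dsDNA for strand exchange. Schedule: 30-min compound preincubation and 15-min exchange, both room temperature. Measured by: FRET fluorescence dequenching, excitation 485 nm, emission 520 nm. Read-out: Fluorescence-based percent inhibition, control- and blank-normalised. Benchmarks: plate controls and plate blanks.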
Lmaj promast – reduces viability of Leishmania major promastigotes; resazurin fluorescence viability; hit rate 9% among 200,000; inhibition, % at 10 µM;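 note: promastigotes grown with compound for 44 hours at 28 °C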
Wee1 degr inh – inhibitors of human Wee1 degradation | P30291 | HeLa Luc-Wee1K328M stability, luciferase luminescence; 100% = proteasome inhibitor MG132 effect | reporter increase, % at 5 µM | hit rate 1.2% among 220,000 | AID 1321;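 active = activation above the mean of all tested compounds plus 3 SD, set per screening run, cut at about 8.8% in these data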;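 note: cells exposed to compound for 20 h before luminescence read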
PKD1 inh – PKD1 (human) kinase inhibition. Q15139. hit rate 0.056% among 200,000. inhibition, % (no concentration beside the values). PKD1 kinase fluorescence polarization assay
PKD FP artifact – counter-screen for PKD inhibitors: fluorescence polarization interference; shares compounds with PKD1 inh; PKD1 FP assay interference counter-screen; inhibition, % at 10 µM; 85 tested, under 10 active; call rule not given here
L major 1uM – inhibitors of Leishmania major promastigote growth, repeat at 1 uM | shares compounds with Lmaj promast | L. major promastigote growth, resazurin fluorescence, 48 h | inhibition, % at 1 µM | hit rate 13% among 1,100 | AID 1258;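 active = inhibition above about 50% in both repeat tests, limit read from the data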
Each line names hits and unclear results; the compound was inactive in the other large screens (follow-up assays come after a bar, where shown). An excerpt weighted towards active compounds, which were near 12% of everything screened. Cut-off read from the data, not from the text of the source, unless noted: active = inhibition above about 50%; inactive = the rest.

NC(N)=NC(=O)c1nc(Cl)c(N)nc1N	PKD1 inh 80 | PKD FP artifact inactive
O=C(C1=C[C@H](c2csc3ccccc23)C[C@H](OCc2ccc(CO)cc2)O1)N1CCN(Cc2ccccc2)CC1	none
C=CCOc1cccc(C2C(C(=O)c3ccc(C)o3)=C(O)C(=O)N2c2nccs2)c1 (stereo unspecified)	PKD1 inh 76 | PKD FP artifact 54
O=C1CC(N2CCN(c3ccccc3Cl)CC2)C(=O)N1c1ccc(F)cc1 (stereo unspecified)	PKD1 inh 51 | PKD FP artifact inactive
Cc1c(N/N=C(\C#N)C(=O)c2ccccc2)c(=O)n(-c2ccccc2)n1C	PKD1 inh 55 (no result: Rad51 HR inh) | PKD FP artifact inactive
C/C(=N\NC(N)=S)c1ccc2c(c1)OCCO2	none (no result: Arbovirus inh, Lmaj promast, PKD1 inh)
O=C1NCCCc2c1oc1ccc(O)cc21	PKD1 inh 100 | PKD FP artifact inactive
Nc1nc2ccc([N+](=O)[O-])c(N)c2s1	PKD1 inh 97 | PKD FP artifact inactive
O=C(CN1CCCC1)Nc1c2c(nc3ccccc13)N(Cc1ccccc1)CC2	Lmaj promast 51, PKD1 inh 100 | PKD FP artifact inactive
O=C(O/N=C/c1ccc2c(c1)OCO2)c1ccc([N+](=O)[O-])cc1	none
CCC(=Nc1ccc(N)cc1)C1=C(O)C(C(=O)OC)C(C)(C)CC1=O (stereo unspecified)	none
CC(C)CN1CCC(=O)N(CCSc2ccc(Br)cc2)CC1	none (no result: Arbovirus inh, Lmaj promast, Wee1 degr inh, PKD1 inh)
CC(C)(C)c1ccc(-n2nc(C#N)c(Cl)cc2=O)cc1	CHOP inh 108, Lmaj promast 101 | L major 1uM 92
CCN(CC)C(=O)Cn1cc(S(=O)(=O)CC(=O)NC2CCCCC2)c2ccccc21	none
Clc1ccc(Nc2ccc(-n3ccnc3)nn2)cc1Cl	Lmaj promast 51, PKD1 inh 52 | PKD FP artifact inactive | L major 1uM inactive
CCOC(=O)C1CCN(C(=O)COC(=O)CNC(=O)c2ccc(OC)cc2)CC1	none
Nc1c(C(=O)NCCN2CCOCC2)c2nc3ccccc3nc2n1CCc1ccccc1F	Lmaj promast 65 | L major 1uM inactive
c1ccc(-c2n[nH]c3ccccc23)cc1	PKD1 inh 90 | PKD FP artifact inactive
CCC(c1nnnn1C1CCCC1)N1CCC(C(N)=O)CC1 (stereo unspecified)	none
CCC(=O)Nc1c2c(nn1-c1ccccc1C)CSC2	PKD1 inh 81 | PKD FP artifact inactive
S=C(NCCc1ccccc1)Nc1cccc2cnccc12	none
Clc1cncc(Cl)c1N/N=C/c1ccncc1	PKD1 inh 91 | PKD FP artifact inactive
CCN1CCN(CC(=O)Nc2cccc(C)c2C)C(=O)C1=O	none
Cc1ccc(C(=O)NNC2=Nc3cccc4cccc2c34)cc1	CHOP inh 89, PKD1 inh 54 | PKD FP artifact inactive
CS(=O)(=O)N1CCN(c2ccccc2NC(=O)c2ccc(Br)o2)CC1	PKD1 inh 96 | PKD FP artifact inactive
CCn1c(CSc2ncccn2)nnc1SCC(=O)N1CCc2ccccc21	PKD1 inh 99 (no result: Rad51 HR inh) | PKD FP artifact inactive
CCn1c(SCc2nnc(-c3ccccc3)o2)nnc1-c1ccc(S(=O)(=O)N2CCCC2)cc1	Lmaj promast 99
CCN(CC)S(=O)(=O)c1ccc2[nH]cc(C(=O)NCCN3CCCCCC3)c(=O)c2c1	none (no result: Rad51 HR inh)
Cc1ccc(O)c(N=Nc2ccccc2)n1	none (no result: Arbovirus inh, Lmaj promast, Wee1 degr inh, PKD1 inh)
COc1ccc(S(=O)(=O)N(C)C)cc1NC(=O)COC(=O)CC1CCCC1	none
O=C(c1cc(-c2ccccc2)nc2ccccc12)N1CCN(c2ccccn2)CC1	PKD1 inh 93 | PKD FP artifact inactive
Cc1c(N=Cc2cccnc2)c(=O)n(-c2ccccc2)n1C	none
CCOc1cc(C2NN=C(c3ccccc3)S2)ccc1OCc1ccccc1Cl (stereo unspecified)	none
Cc1ccc(-c2nnc(N3CC(C)OC(C)C3)c3ccccc23)cc1 (stereo unspecified)	none
Nc1nnc(SCCCC(=O)c2ccc(F)cc2)s1	PKD1 inh 65 | PKD FP artifact inactive
CN(C)/C=C(\C#N)C(=O)N/N=C/c1ccccc1	none
C=CCNC(=S)/N=c1/ccccn1CC	none (no result: Arbovirus inh, Lmaj promast, PKD1 inh)
Nc1nc2ccccc2n1/N=C/c1ccc([N+](=O)[O-])s1	Lmaj promast 100, PKD1 inh 52 | PKD FP artifact inactive
O=S(=O)(c1ccc(Cl)cc1)N1CCC(n2cccc2)CC1	none (no result: Arbovirus inh, Rad51 HR inh, Lmaj promast, PKD1 inh)
Cc1ccc(CNc2ccc(N3CCOCC3)cc2)s1	Lmaj promast 81 | L major 1uM inactive
O=C(O)CSc1nc(-c2ccccc2)c(-c2ccccc2)[nH]1	none (no result: Arbovirus inh, Lmaj promast, PKD1 inh)
COc1ccc(C(=O)COC(=O)CN2C(=O)C3C4C=CC(C5CC45)C3C2=O)cc1 (stereo unspecified)	none
Cc1ccc(-c2nc(C#N)c(N3CCCCC3)o2)cc1	Wee1 degr inh 9.7
CC(C)(C)N1C(=O)c2ccccc2NC(=O)N1Cc1ccccc1	none
COc1ccc(N2CCN(C(c3ccc4ncccc4c3)c3nnnn3C(C)C)CC2)cc1 (stereo unspecified)	none (no result: Arbovirus inh, Lmaj promast, PKD1 inh)
COc1ccc(NC(=O)N(Cc2ccc(C)cc2)Cc2cccnc2)c(OC)c1	Lmaj promast 70 | L major 1uM inactive
COC(=O)c1ccccc1OCC(=O)NC1CCCCC1	PKD1 inh 85 | PKD FP artifact inactive
COc1cc(C2=NOC(C(=O)NCc3ccco3)C2)cc(OC)c1OC (stereo unspecified)	PKD1 inh 112 (no result: CHOP inh) | PKD FP artifact inactive
CN(C)CCNC(=O)C(=O)C1C(=O)Nc2ccccc21 (stereo unspecified)	none
CC(C)Cc1csc(NC(=O)c2ccc(Br)cc2)c1C(=O)O	none (no result: Arbovirus inh, Lmaj promast, PKD1 inh)
Cc1ccccc1CNCc1cccnc1	none
Nc1nc2ccccc2n1/N=C/c1cccnc1	PKD1 inh 69 | PKD FP artifact inactive
O=C1CC(N2CCN(c3ccccc3Cl)CC2)C(=O)N1c1cccc(F)c1 (stereo unspecified)	PKD1 inh 109 | PKD FP artifact inactive
CC(C)C(NS(=O)(=O)c1cccc2nsnc12)C(=O)Nc1nc2ccc(Cl)cc2s1 (stereo unspecified)	CHOP inh 88, Lmaj promast 90 (no result: Rad51 HR inh) | L major 1uM inactive
COCCN1C(=O)c2oc3cc(C)c(C)cc3c(=O)c2C1c1ccc(O)cc1 (stereo unspecified)	Wee1 degr inh 9.1 (no result: Arbovirus inh, CHOP inh)
CC1CC(C)CN(CCOc2ccc(Cl)cc2Cl)C1 (stereo unspecified)	Lmaj promast 97
CN1CCN(/N=C/c2ccc(Br)cc2)CC1	none
O=S(=O)(/N=C(/Nc1ccc(Cl)cc1Cl)c1ccccc1)c1cccs1	none
CN(C)CCOc1ccc2c(c1)Sc1ccccc1CC2=O	Lmaj promast 100, PKD1 inh 59 (no result: Rad51 HR inh) | PKD FP artifact inactive
